In brackets after ≈: the same amount, converted by molar mass.
Tests used:
[1] = target: DNA gyrase subunit A/DNA gyrase subunit B (Mycobacterium tuberculosis (strain ATCC 25618 / H37Rv), UniProt P9WG45+P9WG47); test: Inhibition of Mycobacterium tuberculosis DNA gyrase using relaxed pBR322 as substrate after 30 mins by supercoiling assay
[2] = tested on: Mycobacterium tuberculosis; test: Antimicrobial activity against Mycobacterium tuberculosis H37Rv after 7 days by MABA assay; type: functional; details: 168 h
Summary of the method: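 M. tuberculosis H37Rv inoculum from fresh LJ medium, resuspended in 7H9 broth (0.1% casitone, 0.5% glycerol, OADC), adjusted to McFarland No. 1 and diluted 1:20. Serial two-fold drug dilutions in 7H9-S. Drug-free and sterile controls. Incubated 7 days at 37 °C, then Alamar blue added and plates re-incubated overnight. MIC = lowest concentration preventing the blue-to-pink change.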

[3] = Cytotoxicity against mouse RAW264.7 cells assessed as reduction in cell viability at 100 uM after 72 hrs by MTT assay; type: cell-based; details: read-out: INH
Summary of the method: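 RAW 264.7 mouse macrophages exposed to compound at 100 µM for 72 h. Viability measured by MTT conversion to formazan, with absorbance at 560 nm after 10 min incubation. Reported as percent inhibition.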

[4] = target: DNA gyrase subunit B (Mycobacterium smegmatis, UniProt P0C559); test: Inhibition of purified Mycobacterium smegmatis GyrB at 50 to 100 uM after 100 mins by ATPase assay; parameters: species or system Mycolicibacterium smegmatis
Sequence of DNA gyrase subunit B (P0C559 whole entry): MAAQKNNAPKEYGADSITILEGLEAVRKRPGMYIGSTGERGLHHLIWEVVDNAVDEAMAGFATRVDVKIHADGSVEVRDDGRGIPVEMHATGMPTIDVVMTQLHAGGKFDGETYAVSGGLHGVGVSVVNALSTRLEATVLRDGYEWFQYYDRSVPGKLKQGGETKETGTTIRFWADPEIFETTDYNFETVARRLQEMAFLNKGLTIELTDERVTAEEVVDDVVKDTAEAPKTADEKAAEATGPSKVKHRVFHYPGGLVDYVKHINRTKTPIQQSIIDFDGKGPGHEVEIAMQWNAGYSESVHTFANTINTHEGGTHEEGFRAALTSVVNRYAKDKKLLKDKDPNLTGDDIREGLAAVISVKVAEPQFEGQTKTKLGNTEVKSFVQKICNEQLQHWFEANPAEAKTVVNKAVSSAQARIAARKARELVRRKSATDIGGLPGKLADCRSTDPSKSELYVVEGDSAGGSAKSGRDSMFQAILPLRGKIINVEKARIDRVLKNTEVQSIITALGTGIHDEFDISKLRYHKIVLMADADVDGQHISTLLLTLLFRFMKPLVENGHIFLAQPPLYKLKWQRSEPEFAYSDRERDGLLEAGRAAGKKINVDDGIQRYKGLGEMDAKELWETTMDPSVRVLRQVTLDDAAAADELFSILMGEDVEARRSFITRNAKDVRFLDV

[5] = target: DNA gyrase subunit B (Mycobacterium smegmatis) (UniProt P0C559); test: Inhibition of purified Mycobacterium smegmatis GyrB ATPase activity at 50 to 100 uM after 100 mins by ATPase assay; details: Mycolicibacterium smegmatis
Sequence of DNA gyrase subunit B (Mycobacterium smegmatis) (P0C559 2-675 limits assumed): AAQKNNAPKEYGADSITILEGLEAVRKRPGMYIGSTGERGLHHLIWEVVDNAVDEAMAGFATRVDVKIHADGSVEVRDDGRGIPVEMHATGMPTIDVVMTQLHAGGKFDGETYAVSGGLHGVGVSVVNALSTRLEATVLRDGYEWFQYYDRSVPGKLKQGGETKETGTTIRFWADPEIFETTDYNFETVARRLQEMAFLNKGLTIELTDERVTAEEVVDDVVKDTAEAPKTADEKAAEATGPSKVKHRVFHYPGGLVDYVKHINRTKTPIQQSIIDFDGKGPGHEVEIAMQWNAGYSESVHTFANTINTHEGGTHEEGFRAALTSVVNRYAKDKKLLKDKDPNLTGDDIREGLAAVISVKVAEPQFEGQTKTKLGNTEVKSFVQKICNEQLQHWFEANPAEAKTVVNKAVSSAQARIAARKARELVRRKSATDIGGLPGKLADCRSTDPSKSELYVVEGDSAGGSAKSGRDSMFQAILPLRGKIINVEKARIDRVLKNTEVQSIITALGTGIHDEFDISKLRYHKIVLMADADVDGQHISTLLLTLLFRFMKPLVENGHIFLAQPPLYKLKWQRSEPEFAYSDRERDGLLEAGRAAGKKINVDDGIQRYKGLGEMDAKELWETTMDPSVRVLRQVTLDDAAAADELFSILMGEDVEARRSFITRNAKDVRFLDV
Summary of the method: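 M. smegmatis GyrB expressed in BL21(DE3)pLysS, IPTG-induced (0.1 mM final), then Ni-NTA purified. Started with MgCl2, 100 min at room temperature. Released phosphate read at 635 nm.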

[6] = target: DNA gyrase subunit A/DNA gyrase subunit B (Mycobacterium tuberculosis (strain ATCC 25618 / H37Rv)) (UniProt P9WG45+P9WG47); test: Binding affinity to Mycobacterium tuberculosis DNA gyrase by differential scanning fluorimetry
Summary of the method: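 Thermal shift assay with native GyrB protein. Reaction of 15 µL: assay buffer (50 mM Tris pH 7.4, 1 mM EDTA, 5 mM DTT), GyrB protein (1.5 mg/mL) and Sypro orange dye (1:100). Heated stepwise from 25 °C to 100 °C at 0.6 °C/min. Tm read from dye fluorescence. Shift in Tm of the ligand complex compared with the native protein Tm.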

Sequence of DNA gyrase subunit A/DNA gyrase subunit B (P9WG45 whole entry): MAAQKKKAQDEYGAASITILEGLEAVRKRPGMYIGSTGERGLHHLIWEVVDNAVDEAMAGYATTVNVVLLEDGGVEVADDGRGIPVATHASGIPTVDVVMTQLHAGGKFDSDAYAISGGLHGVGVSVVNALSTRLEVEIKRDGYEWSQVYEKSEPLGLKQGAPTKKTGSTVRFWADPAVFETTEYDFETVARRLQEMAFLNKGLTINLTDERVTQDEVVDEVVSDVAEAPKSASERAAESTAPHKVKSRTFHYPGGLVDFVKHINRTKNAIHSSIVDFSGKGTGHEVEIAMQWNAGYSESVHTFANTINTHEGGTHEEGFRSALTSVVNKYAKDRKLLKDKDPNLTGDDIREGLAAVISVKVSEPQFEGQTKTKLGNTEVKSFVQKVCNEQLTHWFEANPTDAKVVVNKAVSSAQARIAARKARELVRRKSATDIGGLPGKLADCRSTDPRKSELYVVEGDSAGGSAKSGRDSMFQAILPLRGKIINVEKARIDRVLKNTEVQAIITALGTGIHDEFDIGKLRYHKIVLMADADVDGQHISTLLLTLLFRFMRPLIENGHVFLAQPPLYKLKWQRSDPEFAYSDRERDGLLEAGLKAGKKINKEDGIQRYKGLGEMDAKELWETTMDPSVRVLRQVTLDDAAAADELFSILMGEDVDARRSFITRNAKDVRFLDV
Sequence of DNA gyrase subunit A/DNA gyrase subunit B (P9WG47 whole entry): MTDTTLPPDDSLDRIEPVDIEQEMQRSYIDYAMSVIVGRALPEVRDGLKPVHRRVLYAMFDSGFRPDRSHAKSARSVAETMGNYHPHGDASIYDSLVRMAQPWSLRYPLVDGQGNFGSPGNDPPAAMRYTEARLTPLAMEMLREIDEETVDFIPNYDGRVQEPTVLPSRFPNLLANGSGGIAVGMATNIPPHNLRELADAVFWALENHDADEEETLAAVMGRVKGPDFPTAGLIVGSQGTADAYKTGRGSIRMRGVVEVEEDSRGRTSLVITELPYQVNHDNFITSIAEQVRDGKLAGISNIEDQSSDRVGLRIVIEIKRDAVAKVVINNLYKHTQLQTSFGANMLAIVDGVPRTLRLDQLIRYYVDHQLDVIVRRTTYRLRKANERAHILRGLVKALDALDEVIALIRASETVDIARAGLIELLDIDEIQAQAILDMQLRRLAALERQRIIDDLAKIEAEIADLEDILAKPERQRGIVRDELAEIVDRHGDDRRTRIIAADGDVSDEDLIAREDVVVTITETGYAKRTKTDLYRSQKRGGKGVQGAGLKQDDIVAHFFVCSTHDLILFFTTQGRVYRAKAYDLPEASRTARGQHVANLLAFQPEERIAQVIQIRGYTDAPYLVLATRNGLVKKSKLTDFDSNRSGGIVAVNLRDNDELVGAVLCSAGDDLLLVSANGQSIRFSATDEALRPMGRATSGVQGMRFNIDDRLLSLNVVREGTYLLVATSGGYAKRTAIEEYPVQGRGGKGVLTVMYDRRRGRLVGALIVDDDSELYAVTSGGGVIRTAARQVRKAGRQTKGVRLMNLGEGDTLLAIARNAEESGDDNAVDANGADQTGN

S=C(NCc1ccccc1)N1CCN(c2nsc3ccccc23)CC1
IC50 [1]: > 25 µM | MIC [2]: 14.7 µM (≈ 5.42 µg/mL) | cytotoxicity at 72 h, 100 µM [3]: 19.1% | IC50 [4]: 46 µM

S=C(NCc1ccc(Cl)cc1)N1CCN(c2nsc3ccccc23)CC1
IC50 [1]: 4.4 µM | MIC [2]: 6.82 µM (≈ 2.75 µg/mL) | cytotoxicity at 72 h, 100 µM [3]: 25.9% | IC50 [4]: 11.3 µM

S=C(Nc1ccc(Cl)cc1)N1CCN(c2nsc3ccccc23)CC1
IC50 [1]: 4.21 µM | MIC [2]: 3.51 µM (≈ 1.37 µg/mL) | inhibition [5]: > 60% | cytotoxicity at 72 h, 100 µM [3]: 44.2% | IC50 [4]: 9.32 µM

O=C(Nc1ccc([N+](=O)[O-])cc1)N1CCN(c2nsc3ccccc23)CC1
IC50 [1]: 12.2 µM | MIC [2]: 28.5 µM (≈ 10.9 µg/mL) | cytotoxicity at 72 h, 100 µM [3]: 20.9% | IC50 [4]: 27.1 µM

COc1ccc(NC(=S)N2CCN(c3nsc4ccccc34)CC2)cc1
IC50 [1]: 1.05 µM | MIC [2]: 3.54 µM (≈ 1.36 µg/mL) | inhibition [5]: > 60% | cytotoxicity at 72 h, 100 µM [3]: 19% | IC50 [4]: 2.86 µM

CCOC(=O)c1cc2cc(N3CCN(C(=S)NCc4ccc(Cl)cc4)CC3)ccc2o1
IC50 [1]: 11.3 µM | MIC [2]: 62 µM (≈ 28.4 µg/mL) | cytotoxicity at 72 h, 100 µM [3]: 41.5% | IC50 [4]: 29.9 µM

CCOC(=O)c1cc2cc(N3CCN(C(=S)Nc4ccc([N+](=O)[O-])cc4)CC3)ccc2o1
IC50 [1]: 10.6 µM | MIC [2]: 62.6 µM (≈ 28.4 µg/mL) | inhibition [5]: > 60% | cytotoxicity at 72 h, 100 µM [3]: 25.8% | IC50 [4]: 12.9 µM

CCOC(=O)c1cc2cc(N3CCN(C(=S)Nc4ccc(OC)cc4)CC3)ccc2o1
IC50 [1]: 19.8 µM | MIC [2]: 16.2 µM (≈ 7.14 µg/mL) | cytotoxicity at 72 h, 100 µM [3]: 20.6% | IC50 [4]: 24.4 µM

CCOC(=O)c1cc2cc(N3CCN(C(=S)Nc4ccccc4)CC3)ccc2o1
IC50 [1]: 7.2 µM | MIC [2]: 35.3 µM (≈ 14.4 µg/mL) | cytotoxicity at 72 h, 100 µM [3]: 22.9% | IC50 [4]: 15.6 µM

CCOC(=O)c1cc2cc(N3CCN(C(=O)Nc4ccc(C(C)=O)cc4)CC3)ccc2o1
IC50 [1]: 3.55 µM | MIC [2]: 83.5 µM (≈ 36.4 µg/mL) | inhibition [5]: > 60% | cytotoxicity at 72 h, 100 µM [3]: 21.6% | IC50 [4]: 7.86 µM

CCOC(=O)c1cc2cc(N3CCN(C(=O)Nc4ccc(Cl)cc4)CC3)ccc2o1
IC50 [1]: 18.2 µM | MIC [2]: 16.8 µM (≈ 7.17 µg/mL) | cytotoxicity at 72 h, 100 µM [3]: 19.2% | IC50 [4]: 20.7 µM

O=C(NCc1ccccc1)N1CCN(c2nsc3ccccc23)CC1
IC50 [1]: 1.18 µM | MIC [2]: 1.9 µM (≈ 0.67 µg/mL) | inhibition [5]: > 60% | cytotoxicity at 72 h, 100 µM [3]: 30.2% | IC50 [4]: 2.36 µM

CC(=O)c1ccc(NC(=S)N2CCN(c3nsc4ccccc34)CC2)cc1
IC50 [1]: 8.4 µM | MIC [2]: 13.8 µM (≈ 5.48 µg/mL) | cytotoxicity at 72 h, 100 µM [3]: 40.7% | IC50 [4]: 11.1 µM

CCOC(=O)c1cc2cc(N3CCN(C(=O)NCc4ccc(Cl)cc4)CC3)ccc2o1
IC50 [1]: 1.61 µM | MIC [2]: 64.6 µM (≈ 28.6 µg/mL) | inhibition [5]: > 60% | cytotoxicity at 72 h, 100 µM [3]: 21.6% | IC50 [4]: 2.97 µM

CO[C@H]1/C=C/O[C@@]2(C)Oc3c(C)c(O)c4c(O)c(c(/C=N/N5CCN(C)CC5)c(O)c4c3C2=O)NC(=O)/C(C)=C\C=C\[C@H](C)[C@H](O)[C@@H](C)[C@@H](O)[C@@H](C)[C@H](OC(C)=O)[C@@H]1C [RIFAMPIN]
MIC [2]: 0.23 µM (≈ 0.189 µg/mL)

NNC(=O)c1ccncc1 [ISONIAZID]
MIC [2]: 0.66 µM (≈ 0.0905 µg/mL)

CCOC(=O)c1cc2cc(N3CCN(C(=S)Nc4ccc(C(C)=O)cc4)CC3)ccc2o1
IC50 [1]: 16.9 µM | MIC [2]: 31.5 µM (≈ 14.2 µg/mL) | cytotoxicity at 72 h, 100 µM [3]: 21.2% | IC50 [4]: 27.3 µM

O=C(Nc1ccc(Cl)cc1)N1CCN(c2nsc3ccccc23)CC1
IC50 [1]: 0.42 µM | MIC [2]: 3.44 µM (≈ 1.28 µg/mL) | inhibition [5]: > 60% | cytotoxicity at 72 h, 100 µM [3]: 20.3% | Tm [6]: 46.1 °C | IC50 [4]: 1.77 µM

O=C(NCc1ccc(Cl)cc1)N1CCN(c2nsc3ccccc23)CC1
IC50 [1]: 3.55 µM | MIC [2]: 14.1 µM (≈ 5.46 µg/mL) | inhibition [5]: > 60% | cytotoxicity at 72 h, 100 µM [3]: 29.1% | IC50 [4]: 6.88 µM

CCOC(=O)c1cc2cc(N3CCN(C(=S)NCc4ccccc4)CC3)ccc2o1
IC50 [1]: 9.1 µM | MIC [2]: 33.9 µM (≈ 14.4 µg/mL) | cytotoxicity at 72 h, 100 µM [3]: 45.8% | IC50 [4]: 20.4 µM

CCOC(=O)c1cc2cc(N3CCN(C(=O)NCc4ccccc4)CC3)ccc2o1
IC50 [1]: 3.12 µM | MIC [2]: 35.5 µM (≈ 14.4 µg/mL) | inhibition [5]: > 60% | cytotoxicity at 72 h, 100 µM [3]: 40.9% | IC50 [4]: 4.32 µM

CCOC(=O)c1cc2cc(N3CCN(C(=O)Nc4ccc([N+](=O)[O-])cc4)CC3)ccc2o1
IC50 [1]: 2.93 µM | MIC [2]: 16.3 µM (≈ 7.15 µg/mL) | inhibition [5]: > 60% | cytotoxicity at 72 h, 100 µM [3]: 19.6% | IC50 [4]: 5.07 µM

O=[N+]([O-])c1ccc(NC(=S)N2CCN(c3nsc4ccccc34)CC2)cc1
IC50 [1]: 0.83 µM | MIC [2]: 13.7 µM (≈ 5.48 µg/mL) | inhibition [5]: > 60% | cytotoxicity at 72 h, 100 µM [3]: 27.6% | IC50 [4]: 1.81 µM

O=C(Nc1ccccc1)N1CCN(c2nsc3ccccc23)CC1
IC50 [1]: 4.59 µM | MIC [2]: 68.9 µM (≈ 23.3 µg/mL) | cytotoxicity at 72 h, 100 µM [3]: 27% | IC50 [4]: 19.9 µM

CC1COc2c(N3CCN(C)CC3)c(F)cc3c(=O)c(C(=O)O)cn1c23 (stereo not given) [OFLOXACIN]
MIC [2]: 2.16 µM (≈ 0.781 µg/mL)

CCOC(=O)c1cc2cc(N3CCN(C(=S)Nc4ccc(Cl)cc4)CC3)ccc2o1
IC50 [1]: 13.2 µM | MIC [2]: 16.1 µM (≈ 7.13 µg/mL) | cytotoxicity at 72 h, 100 µM [3]: 30% | IC50 [4]: 35.2 µM

CC(=O)c1ccc(NC(=O)N2CCN(c3nsc4ccccc34)CC2)cc1
IC50 [1]: 9.51 µM | MIC [2]: 28.7 µM (≈ 10.9 µg/mL) | cytotoxicity at 72 h, 100 µM [3]: 20.2% | IC50 [4]: 29.3 µM

CCOC(=O)c1cc2cc(N3CCN(C(=O)Nc4ccc(OC)cc4)CC3)ccc2o1
IC50 [1]: 7.33 µM | MIC [2]: 4.24 µM (≈ 1.8 µg/mL) | inhibition [5]: > 60% | cytotoxicity at 72 h, 100 µM [3]: 19.9% | IC50 [4]: 8.19 µM

CCOC(=O)c1cc2cc(N3CCN(C(=O)Nc4ccccc4)CC3)ccc2o1
IC50 [1]: 7.14 µM | MIC [2]: 92.6 µM (≈ 36.4 µg/mL) | cytotoxicity at 72 h, 100 µM [3]: 21.3% | IC50 [4]: 16.9 µM

S=C(Nc1ccccc1)N1CCN(c2nsc3ccccc23)CC1
IC50 [1]: 3.9 µM | MIC [2]: 15.2 µM (≈ 5.4 µg/mL) | inhibition [5]: > 60% | cytotoxicity at 72 h, 100 µM [3]: 39.3% | IC50 [4]: 9.14 µM

CC[C@@H](CO)NCCN[C@@H](CC)CO [ETHAMBUTOL]
MIC [2]: 0.66 µM (≈ 0.135 µg/mL)

COc1ccc(NC(=O)N2CCN(c3nsc4ccccc34)CC2)cc1
IC50 [1]: 12.2 µM | MIC [2]: 14.7 µM (≈ 5.42 µg/mL) | cytotoxicity at 72 h, 100 µM [3]: 37.6% | IC50 [4]: 26.2 µM

Source: ChEMBL document CHEMBL3351402, “An efficient synthesis and biological screening of benzofuran and benzo[d]isothiazole derivatives for Mycobacterium tuberculosis DNA GyrB inhibition” (Bioorg Med Chem, 2014)
